According to ChEMBL document CHEMBL2034911, “Carbazole alkaloids from the stems of Clausena lansium” (J Nat Prod, 2012):
Activity calls are given as the source filed them. The calls are words filed in the database; no cut-off is given here.

Legend:
Assay type in all cases: functional, cell-based
PC-12 [1] = experiment: Neuroprotective activity in rat PC12 cells assessed as inhibition of amyloid beta(25 to 35)-induced cell death at 10 uM incubated 48 hrs […] by MTT assay
In short: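 PC12 cells were grown in DMEM with 5% FBS and 5% equine serum and seeded at 5000 cells/well for 24 h. Basic medium with 15 μM Aβ25−35 was applied for 48 h, with compound (DMSO stock, >1000-fold dilution) co-added, in triplicate. Viability was measured by MTT (4 h), formazan dissolved in DMSO, and absorbance read at 570 nm. ANOVA/Newman–Keuls.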

PC-12 [2] = experiment: Neuroprotective activity in rat PC12 cells assessed as inhibition of SNP-induced cell death at 10 uM incubated 24 hrs post SNP-challenge for 24 hrs by MTT assay
In short: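 PC12 cells were grown in DMEM with 5% FBS and 5% equine serum and seeded at 5000 cells/well for 24 h. Medium was switched to basic medium with 350 μM SNP for 24 h, with compound (DMSO stock, >1000-fold dilution) added at the same time, in triplicate. MTT was added for 4 h, formazan dissolved in DMSO, and A570 read. ANOVA with Newman–Keuls post hoc test.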

PC-12 [3] = experiment: Neuroprotective activity in rat PC12 cells assessed as inhibition of serum starvation-induced cell death after 24 hrs by MTT assay
In short: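 Serum-withdrawal model: PC12 cells (5000/well) were pre-grown 24 h in DMEM with 5% FBS and 5% equine serum, then moved to plain DMEM. Compound (DMSO stock, >1000-fold dilution) was added at the same time, in triplicate, and cells were incubated 24 h at 37 °C, 5% CO2. MTT was added for 4 h, formazan dissolved in DMSO, and A570 read. ANOVA with Newman–Keuls test.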

With `COc1ccc2[nH]c3ccc(C=O)cc3c2c1` the Activity (PC-12 [1]) was “inactive”, the Activity (PC-12 [2]) was “inactive” and the Activity (PC-12 [3]) was “inactive”.
In the case of `O=Cc1ccc2[nH]c3ccccc3c2c1`, the Activity (PC-12 [1]) is reported as “inactive”, the Activity (PC-12 [2]) is reported as “inactive” and the Activity (PC-12 [3]) is reported as “inactive”.
For `COc1c2c(cc3c1[nH]c1ccccc13)C(=O)O[C@H](C(C)(C)O)[C@H]2O`, the Activity (PC-12 [1]) was “inactive”, the Activity (PC-12 [2]) was “inactive” and the Activity (PC-12 [3]) was “inactive”.
With `COc1c2c(cc3c1[nH]c1ccccc13)C(=O)C(=C(C)C)C2` the Activity (PC-12 [1]) was “inactive”, the Activity (PC-12 [2]) was “inactive” and the Activity (PC-12 [3]) was “inactive”.
`CC(C)=CCc1c(C=O)cc2c([nH]c3ccccc32)c1O` was tested, and the Activity (PC-12 [1]) was “Active”, the Activity (PC-12 [2]) was “inactive” and the Activity (PC-12 [3]) was “inactive”.
With `COc1ccc2[nH]c3c(O)cc(C=O)cc3c2c1` the Activity (PC-12 [1]) was “inactive”, the Activity (PC-12 [2]) was “Active” and the Activity (PC-12 [3]) was “inactive”.
For `COC(=O)c1ccc2[nH]c3ccc(OC)cc3c2c1`, the Activity (PC-12 [1]) was “inactive”, the Activity (PC-12 [2]) was “Active” and the Activity (PC-12 [3]) was “inactive”.
With `COc1c2c(cc3c1[nH]c1ccccc13)[C@H]1O[C@@H](C2)C(C)(C)O1` the Activity (PC-12 [1]) was “Active”, the Activity (PC-12 [2]) was “Active” and the Activity (PC-12 [3]) was “inactive”.
In the case of `CC(C)=CCc1c(C=O)cc(O)c2[nH]c3ccccc3c12`, the Activity (PC-12 [1]) is reported as “inactive”, the Activity (PC-12 [2]) is reported as “inactive” and the Activity (PC-12 [3]) is reported as “inactive”.
For `COc1cc2c(cc1O)[nH]c1c(CC=C(C)C)c(O)c(C=O)cc12`, the Activity (PC-12 [1]) was “Active”, the Activity (PC-12 [2]) was “inactive” and the Activity (PC-12 [3]) was “inactive”.
`COc1ccc2[nH]c3c4c(c(C=O)cc3c2c1)OC(C)(C)C=C4` was tested, and the Activity (PC-12 [1]) was “inactive”, the Activity (PC-12 [2]) was “Active” and the Activity (PC-12 [3]) was “inactive”.
For `COc1ccc2[nH]c3cc(OC)c(C=O)cc3c2c1`, the Activity (PC-12 [1]) was “inactive”, the Activity (PC-12 [2]) was “inactive” and the Activity (PC-12 [3]) was “inactive”.
`COc1c2c(cc3c1[nH]c1ccccc13)C(=O)C[C@@H]2O` was tested, and the Activity (PC-12 [1]) was “inactive”, the Activity (PC-12 [2]) was “inactive” and the Activity (PC-12 [3]) was “inactive”.
For `COc1cc(C=O)cc2c1[nH]c1ccccc12`, the Activity (PC-12 [1]) was “Active”, the Activity (PC-12 [2]) was “Active” and the Activity (PC-12 [3]) was “inactive”.
With `COc1c2c(cc3c1[nH]c1ccccc13)[C@H]1O[C@@H]([C@H]2O)C(C)(C)O1` the Activity (PC-12 [1]) was “inactive”, the Activity (PC-12 [2]) was “inactive” and the Activity (PC-12 [3]) was “inactive”.
In the case of `COc1c2c(cc3c1[nH]c1ccccc13)C(=O)O[C@@H]2[C@H](O)C(C)(C)O`, the Activity (PC-12 [1]) is reported as “inactive”, the Activity (PC-12 [2]) is reported as “inactive” and the Activity (PC-12 [3]) is reported as “inactive”.
`COc1cc2c(cc1O)[nH]c1cc(O)c(C=O)cc12` was tested, and the Activity (PC-12 [1]) was “Active”, the Activity (PC-12 [2]) was “Active” and the Activity (PC-12 [3]) was “inactive”.
